In brackets after ≈: the same amount, converted by molar mass.
Columns and labels:
Candida albicans [1] = test: Growth inhibition of Candida albicans ATCC 10231 at 3.4 ug/ml incubated for 48 hrs under dark condition by broth microdilution method relative to control; type: functional; details: ATCC 10231, 48 h, read-out: GI
Plasmodium falciparum = test: Antiplasmodial activity against chloroquine-sensitive Plasmodium falciparum 3D7 assessed as reduction in parasitic LDH activity after 48 hrs by Malstat reagent based […] method; type: functional; details: 3D7, 48 h
Method in brief: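 Unsynchronized P. falciparum 3D7 at 0.5% parasitemia and 1% hematocrit in RPMI with 3% Albumax II. Exposed to 100, 25, 6.25 and 1.56 µg/mL for 48 h at 37 °C under 90% N2/5% CO2/5% O2. After three freeze-thaw cycles, LDH measured with Malstat and NBT/PES, 1 h in the dark, read at 650 nm. IC50 by Probit; triplicate, ≥2 experiments.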

U-937 = test: Cytotoxicity against human U937 cells after 72 hrs by MTT assay; type: cell-based; details: u-937, 72 h
Method in brief: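 Exponentially growing U-937 at 1 × 10^5 cells/mL in RPMI-1640 with 10% FBS were exposed to 200, 50, 12.5 and 3.125 µg/mL for 72 h at 37 °C, 5% CO2. MTT for 3 h, stopped with isopropanol/SDS, formazan read at 570 nm, blank-corrected. LC50 by Probit from % viability against untreated cells. Triplicate, at least two independent experiments.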

Candida albicans [2] = test: Growth inhibition of Candida albicans ATCC 10231 at 15.62 ug/ml incubated for 48 hrs under dark condition by broth microdilution method relative to control; type: functional; details: ATCC 10231, 48 h, read-out: GI
Method in brief: (§1)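 CLSI M27-A3 broth microdilution in RPMI-1640, DMSO ≤1%. Inoculum 1-5 × 10^3 CFU/mL. Incubated 48 h at 30 °C, dark. % inhibition = 100 − (OD405 test − sterility control)/(OD405 growth control − sterility control), with growth and sterility control wells. Triplicate.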

Cryptococcus neoformans [3] = test: Antifungal activity against Cryptococcus neoformans ATCC 32264 incubated for 48 hrs under dark condition by broth microdilution method; type: functional; details: ATCC 32264, 48 h
Method in brief: (§2)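 CLSI M27-A3 broth microdilution in RPMI-1640, DMSO ≤1%, compounds at 250-0.98 µg/mL final. Inoculum 1-5 × 10^3 CFU/mL. Incubated 48 h at 30 °C in a moist dark chamber, read at OD405. MIC80 and MIC50 taken from % inhibition dose-response curves (mean ± SEM, triplicate). Amphotericin B was the positive control.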

Candida albicans [4] = test: Growth inhibition of Candida albicans ATCC 10231 at 250 ug/ml incubated for 48 hrs under dark condition by broth microdilution method relative to control; type: functional; details: ATCC 10231, 48 h, read-out: GI; method in brief: as §1
Candida albicans [5] = test: Growth inhibition of Candida albicans ATCC 10231 at 125 ug/ml incubated for 48 hrs under dark condition by broth microdilution method relative to control; type: functional; details: ATCC 10231, 48 h, read-out: GI; method in brief: as §1
Staphylococcus aureus [6] = test: Antibacterial activity against vancomycin-intermediate Staphylococcus aureus after 24 hrs by resazurin dye based microdilution assay; type: functional
Method in brief: (§3)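 MIC taken as the lowest concentration giving visible inhibition and/or by resazurin (1 mg/mL). Gentamicin was the control. Run in duplicate, repeated at least three times.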

Cryptococcus neoformans [7] = test: Growth inhibition of Cryptococcus neoformans ATCC 32264 at 15.62 ug/ml incubated for 48 hrs under dark condition by broth microdilution method relative to control; type: functional; details: ATCC 32264, 48 h, read-out: GI; method in brief: as §1
Cryptococcus neoformans [8] = test: Growth inhibition of Cryptococcus neoformans ATCC 32264 at 3.4 ug/ml incubated for 48 hrs under dark condition by broth microdilution method relative to control; type: functional; details: ATCC 32264, 48 h, read-out: GI
Cryptococcus neoformans [9] = test: Growth inhibition of Cryptococcus neoformans ATCC 32264 at 31.25 ug/ml incubated for 48 hrs under dark condition by broth microdilution method relative to control; type: functional; details: ATCC 32264, 48 h, read-out: GI; method in brief: as §1
Candida albicans [10] = test: Antifungal activity against Candida albicans ATCC 10231 incubated for 48 hrs under dark condition by broth microdilution method; type: functional; details: ATCC 10231, 48 h; method in brief: as §2
Escherichia coli = test: Antibacterial activity against Escherichia coli ATCC 25922 after 24 hrs by resazurin dye based microdilution assay; type: functional; details: ATCC 25922, 24 h; method in brief: as §3
Leishmania panamensis = test: Antileshmanial activity against EpiR/GFP fused Leishmania panamensis MHOM/CO/87/UA140 intracellular amastigotes infected in human […] cells after 72 hrs by flow cytometric method; type: functional, cell-based; details: MHOM/CO/87/UA140, 72 h
Method in brief: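 PMA-treated U-937 cells (3 × 10^5 cells/mL) infected with stationary-phase GFP L. panamensis promastigotes (15:1), 3 h at 34 °C, then washed. After 24 h, compounds added at 50, 12.5, 3.125 and 0.78 µg/mL for 72 h at 37 °C. EC50 by Probit; triplicate, two experiments.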

Candida albicans [11] = test: Growth inhibition of Candida albicans ATCC 10231 at 62.5 ug/ml incubated for 48 hrs under dark condition by broth microdilution method relative to control; type: functional; details: ATCC 10231, 48 h, read-out: GI; method in brief: as §1
Cryptococcus neoformans [12] = test: Growth inhibition of Cryptococcus neoformans ATCC 32264 at 7.8 ug/ml incubated for 48 hrs under dark condition by broth microdilution method relative to control; type: functional; details: ATCC 32264, 48 h, read-out: GI; method in brief: as §1
Staphylococcus aureus [13] = test: Antibacterial activity against methicillin-resistant Staphylococcus aureus ATCC 43300 after 24 hrs by resazurin dye based microdilution assay; type: functional; details: ATCC 43300, 24 h
Method in brief: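 Broth microdilution in Mueller Hinton broth, inoculum 5 × 10^5 – 8 × 10^5. Compound stocks diluted in MHB with 5% DMSO and 0.1% Tween 80. Incubation 24 h at 35-37 °C. MIC is the lowest concentration with visible growth inhibition and/or by resazurin (1 mg/mL) read-out. Gentamicin as control. Run in duplicate, replicated at least three times.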

Trypanosoma cruzi = test: Antitrypanosomal activity against Trypanosoma cruzi Tulahuen intracellular amastigote harboring LacZ infected in human U937 cells after 72 hrs by CPRG/Nonidet reagent based spectrophotometric method; type: functional, cell-based; details: U-937, 72 h
Method in brief: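 U-937 cells at 2.5 × 10^5 cells/mL in RPMI-1640 with 10% serum and 0.1 µg/mL PMA were infected with β-galactosidase-transfected Tulahuen epimastigotes at 5 parasites per cell. Infected cells were exposed to 50, 12.5, 3.125 and 0.78 µg/mL for 72 h. CPRG (100 uM) and 0.1% Nonidet P-40 were added for 3 h, read at 570 nm. EC50 by Probit. Triplicate, at least two experiments; benznidazole as reference.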

Klebsiella pneumoniae [14] = test: Antibacterial activity against carbapenemase positive Klebsiella pneumoniae BAA 1705 after 24 hrs by resazurin dye based microdilution assay; type: functional; details: BAA 1705, 24 h; method in brief: as §3
Klebsiella pneumoniae [15] = test: Antibacterial activity against ESBL positive Klebsiella pneumoniae ATCC 700603 after 24 hrs by resazurin dye based microdilution assay; type: functional; details: Klebsiella pneumoniae, 700603, 24 h; method in brief: as §3
Neisseria gonorrhoeae = test: Antibacterial activity against beta lactamase positive Neisseria gonorrhoeae ATCC 31426 by oxidase test; type: functional
Method in brief: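 Agar dilution MIC on GC agar with 1% isovitalex containing increasing compound concentrations. Plates inoculated with about 1×10^4 CFU (5 µL). MIC is the lowest concentration that inhibited growth, with growth confirmed by oxidase test. Run in duplicate, repeated at least three times.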

Staphylococcus aureus [16] = test: Antibacterial activity against methicillin-sensitive Staphylococcus aureus ATCC 25923 after 24 hrs by resazurin dye based microdilution assay; type: functional; details: ATCC 25923, 24 h; method in brief: as §3
Cryptococcus neoformans [17] = test: Growth inhibition of Cryptococcus neoformans ATCC 32264 at 125 ug/ml incubated for 48 hrs under dark condition by broth microdilution method relative to control; type: functional; details: ATCC 32264, 48 h, read-out: GI; method in brief: as §1
Cryptococcus neoformans [18] = test: Growth inhibition of Cryptococcus neoformans ATCC 32264 at 250 ug/ml incubated for 48 hrs under dark condition by broth microdilution method relative to control; type: functional; details: ATCC 32264, 48 h, read-out: GI; method in brief: as §1
Candida albicans [19] = test: Growth inhibition of Candida albicans ATCC 10231 at 7.8 ug/ml incubated for 48 hrs under dark condition by broth microdilution method relative to control; type: functional; details: ATCC 10231, 48 h, read-out: GI; method in brief: as §1
Cryptococcus neoformans [20] = test: Growth inhibition of Cryptococcus neoformans ATCC 32264 at 62.5 ug/ml incubated for 48 hrs under dark condition by broth microdilution method relative to control; type: functional; details: ATCC 32264, 48 h, read-out: GI; method in brief: as §1
Pseudomonas aeruginosa = test: Antibacterial activity against Pseudomonas aeruginosa ATCC 27853 after 24 hrs by resazurin dye based microdilution assay; type: functional; details: ATCC 27853, 24 h; method in brief: as §3
Candida albicans [21] = test: Growth inhibition of Candida albicans ATCC 10231 at 31.25 ug/ml incubated for 48 hrs under dark condition by broth microdilution method relative to control; type: functional; details: ATCC 10231, 48 h, read-out: GI; method in brief: as §1

Row | Structure (SMILES) | inhibition of growth at 3.4 µg/mL (Candida albicans [1]) [%] | EC50 (Plasmodium falciparum) [µg/mL] | LC50 (U-937) [µg/mL] | inhibition of growth at 15.62 µg/mL (Candida albicans [2]) [%] | MIC50 (Cryptococcus neoformans [3]) [µg/mL] | MIC80 (Cryptococcus neoformans [3]) [µg/mL] | inhibition of growth at 250 µg/mL (Candida albicans [4]) [%] | inhibition of growth at 125 µg/mL (Candida albicans [5]) [%] | MIC (Staphylococcus aureus [6]) [µg/mL] | inhibition of growth at 15.62 µg/mL (Cryptococcus neoformans [7]) [%] | inhibition of growth at 3.4 µg/mL (Cryptococcus neoformans [8]) [%] | inhibition of growth at 31.25 µg/mL (Cryptococcus neoformans [9]) [%] | MIC50 (Candida albicans [10]) [µg/mL] | MIC80 (Candida albicans [10]) [µg/mL] | MIC (Escherichia coli) [µg/mL] | EC50 (Leishmania panamensis) [µg/mL] | inhibition of growth at 62.5 µg/mL (Candida albicans [11]) [%] | inhibition of growth at 7.8 µg/mL (Cryptococcus neoformans [12]) [%] | MIC (Staphylococcus aureus [13]) [µg/mL] | EC50 (Trypanosoma cruzi) [µg/mL] | other results
1 | Clc1ccc2c(Nc3cccc(C4CC(c5ccccc5)=NN4c4ccccc4)c3)ccnc2c1 (stereo not given) | 3.1 | 13.4 (≈ 28.1 µM) | > 200 | 8.69 | 250 (≈ 526 µM) | ≥ 250 | 53 | 32.4 | > 1000 | 18.4 | 9.75 | 20.4 | 250 (≈ 526 µM) | ≥ 250 | > 1000 | 22.7 (≈ 47.7 µM) | 20.1 | 13.6 | > 1000 | 39.2 (≈ 82.5 µM) | MIC (Klebsiella pneumoniae [14]): > 1000 µg/mL; MIC (Klebsiella pneumoniae [15]): > 1000 µg/mL; MIC (Neisseria gonorrhoeae): > 1000 µg/mL; MIC (Staphylococcus aureus [16]): > 1000 µg/mL; inhibition of growth at 125 µg/mL (Cryptococcus neoformans [17]): 26.5%; inhibition of growth at 250 µg/mL (Cryptococcus neoformans [18]): 52.3%; inhibition of growth at 7.8 µg/mL (Candida albicans [19]): 5.03%; inhibition of growth at 62.5 µg/mL (Cryptococcus neoformans [20]): 20.5%; MIC (Pseudomonas aeruginosa): > 1000 µg/mL; inhibition of growth at 31.25 µg/mL (Candida albicans [21]): 11%
2 | COc1cc(C2=NN(C(C)=O)C(c3cccc(Nc4ccnc5cc(Cl)ccc45)c3)C2)cc(OC)c1OC (stereo not given) | 0 | 22.9 (≈ 43.2 µM) | 5.1 (≈ 9.6 µM) | 6.96 | 250 (≈ 471 µM) | ≥ 250 | 53.8 | 37.3 | > 1000 | 9.86 | 4.02 | 10.2 | 250 (≈ 471 µM) | ≥ 250 | > 1000 | 1.96 (≈ 3.69 µM) | 12.8 | 5.61 | > 1000 | 4.08 (≈ 7.68 µM) | MIC (Klebsiella pneumoniae [14]): > 1000 µg/mL; MIC (Klebsiella pneumoniae [15]): > 1000 µg/mL; MIC (Neisseria gonorrhoeae): 31.2 µg/mL (≈ 58.8 µM); MIC (Staphylococcus aureus [16]): > 1000 µg/mL; inhibition of growth at 125 µg/mL (Cryptococcus neoformans [17]): 23.1%; inhibition of growth at 250 µg/mL (Cryptococcus neoformans [18]): 53.1%; inhibition of growth at 7.8 µg/mL (Candida albicans [19]): 1.46%; inhibition of growth at 62.5 µg/mL (Cryptococcus neoformans [20]): 13.3%; MIC (Pseudomonas aeruginosa): > 1000 µg/mL; inhibition of growth at 31.25 µg/mL (Candida albicans [21]): 8.42%
3 | O=C(/C=C/c1cccc(Nc2ccnc3cc(Cl)ccc23)c1)c1ccc(Br)cc1 | 15.8 | 10.3 (≈ 22.3 µM) | 0.7 (≈ 1.51 µM) | 32 | 125 (≈ 270 µM) | 250 (≈ 539 µM) | 58 | 47.7 | > 1000 | 44.5 | 34.9 | 46.4 | 250 (≈ 539 µM) | ≥ 250 | > 1000 | 0.88 (≈ 1.9 µM) | 35.3 | 35.1 | > 1000 | 1.35 (≈ 2.91 µM) | MIC (Klebsiella pneumoniae [14]): > 1000 µg/mL; MIC (Klebsiella pneumoniae [15]): > 1000 µg/mL; MIC (Neisseria gonorrhoeae): > 1000 µg/mL; MIC (Staphylococcus aureus [16]): > 1000 µg/mL; inhibition of growth at 125 µg/mL (Cryptococcus neoformans [17]): 70.6%; inhibition of growth at 250 µg/mL (Cryptococcus neoformans [18]): 100%; inhibition of growth at 7.8 µg/mL (Candida albicans [19]): 21.1%; inhibition of growth at 62.5 µg/mL (Cryptococcus neoformans [20]): 47.9%; MIC (Pseudomonas aeruginosa): > 1000 µg/mL; inhibition of growth at 31.25 µg/mL (Candida albicans [21]): 28.9%
